Values after ≈ are worked out from the molar mass of the structure shown.

This assay has as its system Plasmodium falciparum. Put plainly: Minimum inhibitory concentration against schizont maturation in Plasmodium falciparum NF-54. It counts as functional. In short, it runs like this: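 Rieckmann micro-assay with P. falciparum NF-54 cultured in RPMI-1640 (25 mM HEPES, 1% D-glucose, 0.23% NaHCO3, 10% heat-inactivated human serum), sorbitol-synchronized to ring stage. Start at ~1% parasitaemia, 3% haematocrit; compounds 0.25–50 µg/mL in duplicate, 37 °C candle jar, 36–40 h. Giemsa smears scored by microscopy; MIC = lowest concentration blocking complete maturation to schizonts.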
What is called MIC is the lowest concentration found to suppress growth. The compound `O=[N+]([O-])c1cccc(-c2cc(-c3ccncc3)nc(N3CCN(c4ccccc4)CC3)n2)c1` returned an MIC of 10 µg/mL (≈ 22.8 µM).

For `COc1ccc(-c2cc(-c3ccncc3)nc(N3CCN(c4ccccc4)CC3)n2)cc1`, the MIC was determined as 2 µg/mL (≈ 4.72 µM).

Regarding `Clc1ccc(-c2cc(-c3ccncc3)nc(N3CCN(Cc4ccccc4)CC3)n2)cc1`, 10 µg/mL (≈ 22.6 µM) was the least that counted as inhibitory (MIC).

`COc1cc(-c2cc(-c3ccncc3)nc(N3CCN(c4ccccc4)CC3)n2)cc(OC)c1OC`: the MIC came to 50 µg/mL (≈ 103 µM). This MIC is about 5-fold higher than that of the compound before.

`COc1cc(OC)c(-c2cc(-c3ccncc3)nc(N3CCN(c4ccccc4)CC3)n2)cc1OC` gave an MIC of 10 µg/mL (≈ 20.7 µM). This MIC is about 5-fold lower than that of the compound before.

With `CSc1ccc(-c2cc(-c3ccncc3)nc(N3CCN(C)CC3)n2)cc1`, 1 µg/mL (≈ 2.65 µM) was the least that counted as inhibitory (MIC).

Compound `c1ccc(CN2CCN(c3nc(-c4ccccc4)cc(-c4ccncc4)n3)CC2)cc1` gave an MIC of 2 µg/mL (≈ 4.91 µM).

In turn, `Cc1ccc(-c2cc(-c3ccncc3)nc(N3CCN(c4ccccc4)CC3)n2)cc1C` had an MIC of 2 µg/mL (≈ 4.74 µM).

Compound `Cc1ccc(-c2cc(-c3ccncc3)nc(N3CCN(c4ccccc4)CC3)n2)cc1` registered an MIC of 1 µg/mL (≈ 2.45 µM). This MIC lies about 2-fold lower than the previous one.

In turn, `CSc1ccc(-c2cc(-c3ccncc3)nc(N3CCN(Cc4ccccc4)CC3)n2)cc1` yielded an MIC of 2 µg/mL (≈ 4.41 µM). This MIC lies about 2-fold higher than the previous one.

In the case of `COc1cc(-c2cc(-c3ccncc3)nc(N3CCN(Cc4ccccc4)CC3)n2)cc(OC)c1OC`, the MIC stood at 10 µg/mL (≈ 20.1 µM).

Take `Clc1ccc(-c2cc(-c3ccncc3)nc(N3CCN(c4ccccc4)CC3)n2)cc1`: inhibition of growth (MIC) required 10 µg/mL (≈ 23.4 µM).

On to `Cc1ccc(-c2cc(-c3ccncc3)nc(N3CCN(C)CC3)n2)cc1`, for which the MIC came out at 1 µg/mL (≈ 2.89 µM).

Compound `COc1ccc(OC)c(-c2cc(-c3ccncc3)nc(N3CCN(c4ccccc4)CC3)n2)c1` came in with an MIC of 2 µg/mL (≈ 4.41 µM).

With `COc1ccc(OC)c(-c2cc(-c3ccncc3)nc(N3CCN(Cc4ccccc4)CC3)n2)c1`, the lowest concentration to inhibit growth (MIC) was 1 µg/mL (≈ 2.14 µM).

Turning to `COc1cc(OC)c(-c2cc(-c3ccncc3)nc(N3CCN(C)CC3)n2)cc1OC`, the lowest concentration to inhibit growth (MIC) was 2 µg/mL (≈ 4.74 µM).

`COc1ccc(OC)c(-c2cc(-c3ccncc3)nc(N3CCN(C)CC3)n2)c1` had an MIC of 0.5 µg/mL (≈ 1.28 µM).

Take `Cc1ccc(-c2cc(-c3ccncc3)nc(N3CCN(Cc4ccccc4)CC3)n2)cc1C`: the lowest concentration to inhibit growth (MIC) was 1 µg/mL (≈ 2.3 µM).

The compound `c1ccc(-c2cc(-c3ccncc3)nc(N3CCN(c4ccccc4)CC3)n2)cc1` showed an MIC of 10 µg/mL (≈ 25.4 µM).

`CSc1ccc(-c2cc(-c3ccncc3)nc(N3CCN(c4ccccc4)CC3)n2)cc1` yielded an MIC of 10 µg/mL (≈ 22.7 µM).

In the case of `O=[N+]([O-])c1cccc(-c2cc(-c3ccncc3)nc(N3CCN(Cc4ccccc4)CC3)n2)c1`, the minimum inhibitory concentration (MIC) was found to be 2 µg/mL (≈ 4.42 µM).

Compound `COc1ccc(-c2cc(-c3ccncc3)nc(N3CCN(C)CC3)n2)cc1` came in with an MIC of 1 µg/mL (≈ 2.77 µM).

Compound `CN1CCN(c2nc(-c3ccncc3)cc(-c3cccc([N+](=O)[O-])c3)n2)CC1` showed an MIC of 1 µg/mL (≈ 2.66 µM).

`Cc1ccc(-c2cc(-c3ccncc3)nc(N3CCN(C)CC3)n2)cc1C` yielded an MIC of 0.5 µg/mL (≈ 1.39 µM).

`Cc1ccc(-c2cc(-c3ccncc3)nc(N3CCN(Cc4ccccc4)CC3)n2)cc1` showed an MIC of 2 µg/mL (≈ 4.74 µM).

With `COc1cc(-c2cc(-c3ccncc3)nc(N3CCN(C)CC3)n2)cc(OC)c1OC`, the MIC amounted to 10 µg/mL (≈ 23.7 µM).

In turn, `CN1CCN(c2nc(-c3ccccc3)cc(-c3ccncc3)n2)CC1` returned an MIC of 1 µg/mL (≈ 3.02 µM).

As for `COc1cc(OC)c(-c2cc(-c3ccncc3)nc(N3CCN(Cc4ccccc4)CC3)n2)cc1OC`, the MIC was determined as 2 µg/mL (≈ 4.02 µM).

Take `CN1CCN(c2nc(-c3ccncc3)cc(-c3ccc(Cl)cc3)n2)CC1`: the MIC is 2 µg/mL (≈ 5.47 µM).

`COc1ccc(-c2cc(-c3ccncc3)nc(N3CCN(Cc4ccccc4)CC3)n2)cc1`: the MIC amounted to 1 µg/mL (≈ 2.29 µM). This MIC is about 2-fold lower than that of the compound before.

Consider `CCc1nc(N)nc(N)c1-c1ccc(Cl)cc1` [PYRIMETHAMINE], for which the MIC is 10 µg/mL (≈ 40.2 µM).

Values taken from ChEMBL document CHEMBL1139633, “Antimalarial activity and synthesis of new trisubstituted pyrimidines” (2005).
